For one data set, the system named is CSF Aβ42 and Aβ40. To be noted: human, 200 mg, ref Soares et al., 2016, cited from earlier work.
Data set [1] can be described thus: Kinetic aqueous solubility, PBS pH 7.4. To be noted: PBS buffer, pH 7.4, aqueous buffer, kinetic from dmso stock. It counts as physicochemical. In outline: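 Kinetic solubility in PBS at pH 7.4, read by UV/Vis absorbance and reported in micromolar.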
A short description of data set [2]: Kinetic solubility in simulated intestinal fluids. To be noted: for FaSSIF dissolved compound concentration: FaSSIF pH 6.5, UV/Vis absorbance; for FeSSIF dissolved compound concentration: FeSSIF pH 5.8, UV/Vis absorbance. It counts as physicochemical. The method in brief:
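Dissolved test compound concentration in FaSSIF or FeSSIF simulated intestinal fluids, determined by UV/Vis absorbance.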

Data set [3] can be described thus: Liver microsomal stability, human. It counts as in vitro ADME. To be noted: liver microsomes. In outline:
(§1)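 Test compound at 1 µM was incubated for 30 min with liver microsomes at 1 mg/ml (human, rat or mouse). Result is percent of parent compound remaining.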
Background: Microsomes from liver hold many membrane-bound enzymes, among them those of drug oxidation.

Data set [4] in a line: Liver microsomal stability, rat. Type of data set: in vitro ADME. To be noted: liver microsomes. In outline: as §1
Data set [5] can be described thus: Liver microsomal stability, mouse. Particulars: liver microsomes. It counts as in vitro ADME. The method in brief:
as §1

In the next data set the target is CYP450 3A4 (Homo sapiens, UniProt P08684). In words: CYP450 inhibition, recombinant isoform. Type of data set: in vitro ADME. In outline: (§2)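 Recombinant human CYP450 isoforms were incubated with isoform-specific probe substrates; for CYP3A4 these were midazolam and testosterone. Inhibition was quantified by LC-MS/MS analysis of probe-substrate turnover.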
Sequence of CYP450 3A4 (P08684 whole entry, canonical isoform): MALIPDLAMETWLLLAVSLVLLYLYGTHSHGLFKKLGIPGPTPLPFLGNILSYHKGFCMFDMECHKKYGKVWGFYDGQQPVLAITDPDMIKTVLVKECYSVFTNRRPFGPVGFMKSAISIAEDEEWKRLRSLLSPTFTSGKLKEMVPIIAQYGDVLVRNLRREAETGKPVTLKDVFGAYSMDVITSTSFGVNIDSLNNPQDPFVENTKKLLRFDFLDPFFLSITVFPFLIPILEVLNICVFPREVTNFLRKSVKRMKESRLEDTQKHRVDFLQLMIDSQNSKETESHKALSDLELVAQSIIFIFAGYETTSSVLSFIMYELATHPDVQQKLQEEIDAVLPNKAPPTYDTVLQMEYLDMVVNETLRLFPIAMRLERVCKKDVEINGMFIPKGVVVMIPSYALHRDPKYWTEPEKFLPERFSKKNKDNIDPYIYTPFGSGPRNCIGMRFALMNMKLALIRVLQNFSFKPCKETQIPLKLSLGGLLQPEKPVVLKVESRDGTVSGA
Another data set concerns the target T1, CYP450 1A2 (Homo sapiens, UniProt P05177).
T1 sequence (P05177 1-516): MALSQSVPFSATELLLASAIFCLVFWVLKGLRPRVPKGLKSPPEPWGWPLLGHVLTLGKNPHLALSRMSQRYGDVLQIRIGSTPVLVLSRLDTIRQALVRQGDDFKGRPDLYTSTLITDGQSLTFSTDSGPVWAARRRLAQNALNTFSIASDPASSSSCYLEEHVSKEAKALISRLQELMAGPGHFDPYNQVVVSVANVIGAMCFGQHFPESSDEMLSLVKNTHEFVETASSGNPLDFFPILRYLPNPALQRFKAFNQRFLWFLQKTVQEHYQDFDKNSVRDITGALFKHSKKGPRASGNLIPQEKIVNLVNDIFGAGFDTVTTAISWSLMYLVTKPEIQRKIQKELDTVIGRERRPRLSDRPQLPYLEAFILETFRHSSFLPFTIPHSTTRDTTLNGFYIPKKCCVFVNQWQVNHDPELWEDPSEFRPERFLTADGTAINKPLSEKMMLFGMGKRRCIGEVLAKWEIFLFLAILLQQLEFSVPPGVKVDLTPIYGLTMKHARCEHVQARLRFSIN
The data set can be described thus: CYP450 inhibition, recombinant isoform. It counts as in vitro ADME. The method in brief:
as §2

The target of another data set is CYP450 2C9 (Homo sapiens, UniProt P11712). The data set can be described thus: CYP450 inhibition, recombinant isoform. It counts as in vitro ADME.
Sequence of CYP450 2C9 (P11712 whole entry, canonical isoform): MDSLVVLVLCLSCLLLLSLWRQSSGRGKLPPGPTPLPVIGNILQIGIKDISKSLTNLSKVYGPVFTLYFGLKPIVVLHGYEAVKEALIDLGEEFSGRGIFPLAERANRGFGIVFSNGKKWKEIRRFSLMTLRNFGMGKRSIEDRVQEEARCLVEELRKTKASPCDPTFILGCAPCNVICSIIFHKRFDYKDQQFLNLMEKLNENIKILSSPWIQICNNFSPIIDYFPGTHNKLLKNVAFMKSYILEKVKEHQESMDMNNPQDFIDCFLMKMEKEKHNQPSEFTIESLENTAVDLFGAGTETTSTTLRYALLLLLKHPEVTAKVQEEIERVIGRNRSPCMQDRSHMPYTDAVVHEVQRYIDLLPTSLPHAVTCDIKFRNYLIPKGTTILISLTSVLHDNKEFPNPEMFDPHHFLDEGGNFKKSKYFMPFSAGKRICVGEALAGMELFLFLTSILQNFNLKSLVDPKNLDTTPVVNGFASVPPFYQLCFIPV
The target of a further data set is CYP450 2C19 (Homo sapiens, UniProt P33261). In words: CYP450 inhibition, recombinant isoform. Type of data set: in vitro ADME. In outline:
as §2

A further data set deals with CYP450 2D6 (Homo sapiens, UniProt P10635). In words: CYP450 inhibition, recombinant isoform. Type of data set: in vitro ADME. In outline: as §2
Sequence of CYP450 2D6 (P10635 whole entry, canonical isoform): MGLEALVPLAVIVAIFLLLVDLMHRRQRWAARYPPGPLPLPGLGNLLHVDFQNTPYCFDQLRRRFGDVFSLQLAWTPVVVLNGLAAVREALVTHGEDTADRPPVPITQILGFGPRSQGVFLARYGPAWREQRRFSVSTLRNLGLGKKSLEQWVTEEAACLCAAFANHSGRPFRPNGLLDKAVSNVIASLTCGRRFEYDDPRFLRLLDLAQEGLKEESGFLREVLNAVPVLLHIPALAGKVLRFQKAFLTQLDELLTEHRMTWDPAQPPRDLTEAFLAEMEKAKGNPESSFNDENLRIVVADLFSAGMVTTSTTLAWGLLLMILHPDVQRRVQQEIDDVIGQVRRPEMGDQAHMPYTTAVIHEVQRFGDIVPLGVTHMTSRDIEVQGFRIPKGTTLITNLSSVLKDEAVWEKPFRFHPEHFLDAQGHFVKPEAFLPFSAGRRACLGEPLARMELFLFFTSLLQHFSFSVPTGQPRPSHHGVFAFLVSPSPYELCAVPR
The nature of data set [6]: Plasma protein binding, equilibrium dialysis. It counts as in vitro ADME. Particulars: human. In outline:
(§3)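 Equilibrium dialysis of test compound in human, rat or mouse plasma against buffer across a semipermeable membrane. Compound concentrations in both compartments were measured by LC/MS, and percent bound was derived from them.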

Data set [7] is described as follows: Plasma protein binding, equilibrium dialysis. It counts as in vitro ADME. To be noted: rat. The method in brief: as §3
A short description of data set [8]: Plasma protein binding, equilibrium dialysis. Type of data set: in vitro ADME. To be noted: mouse. The method in brief: as §3
In general terms: Equilibrium dialysis compares concentrations on both sides of a semipermeable membrane.

A further data set addresses hERG channel (Homo sapiens, UniProt Q12809). The data set can be described thus: Patch-Xpress patch-clamp hERG assay in HEK-293 cells. Type of data set: cell-based. (In general: The patch-clamp technique gives a direct electrical read-out from membranes.)
A short description of another data set: MDR1-MDCK permeability. It counts as in vitro ADME. To be noted: dog. In outline: (§4)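 Transport across MDR1-MDCK cell monolayers. Apparent permeability was measured in the apical-to-basolateral direction (× 10−6 cm/s). Efflux ratio was calculated as Papp B-A / Papp A-B.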
The next data set has as its system P-glycoprotein (MDR1). In words: MDR1-MDCK permeability. Type of data set: in vitro ADME. Particulars: dog. In outline: as §4
The subject of data set [9] is S. typhimurium bacterial strains TA98, TA100, TA1535, TA1537. The data set can be described thus: Non-GLP screening. Type of data set: cell-based, Salmonella typhimurium. To be noted: 5–100 µM, with and without Aroclor-induced rat liver S9. The method in brief: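 Non-GLP mini-Ames screen using S. typhimurium TA98, TA100, TA1535 and TA1537, with and without Aroclor-induced rat liver S9. Test article was applied at 5–100 µM. Read-out was bacterial growth from reversion of the histidine mutation.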

For data set [10], the system named is S. typhimurium strains TA1535, TA1537, TA98, TA100 and E. coli strain WP2 (uvrA). The data set can be described thus: GLP Salmonella–Escherichia coli/microsome plate incorporation. Type of data set: cell-based, Salmonella typhimurium. To be noted: S. typhimurium TA98 and TA100, only with Aroclor-induced rat liver S9; data not shown. In outline: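 GLP plate-incorporation mutagenicity test using S. typhimurium TA1535, TA1537, TA98 and TA100 and E. coli WP2 (uvrA). Each strain was run with and without a metabolic activation mix of Aroclor 1254–induced rat liver microsomes (S9). Read-out is revertant bacterial growth.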

A short description of data set [11]: GLP 28-d IND-enabling safety/toxicology study of compound 1 in rats. It counts as in vivo, rat. Particulars: data not shown.
Data set [12] in a line: GLP 28-d IND-enabling safety/toxicology study of compound 1 in NHPs. Particulars: data not shown. Type of data set: in vivo, NHP.
Another data set has as its system plasma Aβ42. To be noted: human, 250 mg, SAD study; ref Yu et al., 2014; cited from earlier work.
For the next data set, the system named is CSF Aβ42. Particulars: human, ref Ahn et al., 2020, cited from earlier work; for CSF Aβ42 levels lowered: MAD study.
A further data set relates to γ-secretase. To be noted: ref Green et al., 2009; cited from earlier work.
For data set [13] the following is noted: ref Green et al., 2009; cited from earlier work.
Where [14] appears, read: CYP450 IC50 3A4 (m), probe substrate midazolam.

Converted amounts (≈) assume the structure as drawn. Like-named read-outs stand apart in the source and are kept apart here.

Sequence of hERG channel (Q12809 whole entry): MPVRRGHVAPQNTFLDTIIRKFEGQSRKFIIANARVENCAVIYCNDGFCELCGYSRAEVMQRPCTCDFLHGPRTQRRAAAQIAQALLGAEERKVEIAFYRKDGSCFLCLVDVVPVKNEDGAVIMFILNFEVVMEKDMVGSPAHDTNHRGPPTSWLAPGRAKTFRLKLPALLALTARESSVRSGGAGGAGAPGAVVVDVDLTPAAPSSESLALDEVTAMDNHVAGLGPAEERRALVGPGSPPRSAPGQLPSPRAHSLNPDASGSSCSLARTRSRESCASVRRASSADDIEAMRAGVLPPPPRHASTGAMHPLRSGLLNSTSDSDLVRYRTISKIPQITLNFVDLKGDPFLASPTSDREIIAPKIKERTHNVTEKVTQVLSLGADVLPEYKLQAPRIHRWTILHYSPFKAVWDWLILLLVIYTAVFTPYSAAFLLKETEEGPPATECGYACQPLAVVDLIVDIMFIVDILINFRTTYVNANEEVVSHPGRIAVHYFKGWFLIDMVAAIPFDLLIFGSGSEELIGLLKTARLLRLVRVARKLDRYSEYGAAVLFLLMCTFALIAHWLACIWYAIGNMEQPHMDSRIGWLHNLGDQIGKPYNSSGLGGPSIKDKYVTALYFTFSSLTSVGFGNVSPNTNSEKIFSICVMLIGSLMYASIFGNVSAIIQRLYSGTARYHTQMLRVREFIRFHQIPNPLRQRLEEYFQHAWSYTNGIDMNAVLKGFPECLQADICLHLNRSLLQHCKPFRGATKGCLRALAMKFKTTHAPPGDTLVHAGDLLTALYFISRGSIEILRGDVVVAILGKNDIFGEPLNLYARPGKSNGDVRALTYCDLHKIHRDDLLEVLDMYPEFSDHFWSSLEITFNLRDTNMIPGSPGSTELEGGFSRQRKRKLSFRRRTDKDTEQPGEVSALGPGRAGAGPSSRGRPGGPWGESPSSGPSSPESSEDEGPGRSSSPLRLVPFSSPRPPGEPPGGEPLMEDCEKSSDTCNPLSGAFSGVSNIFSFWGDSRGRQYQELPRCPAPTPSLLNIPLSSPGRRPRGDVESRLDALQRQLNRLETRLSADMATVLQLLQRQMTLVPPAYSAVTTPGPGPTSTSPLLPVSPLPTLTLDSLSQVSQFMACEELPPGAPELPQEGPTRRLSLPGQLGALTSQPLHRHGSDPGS
Sequence of CYP450 2C19 (P33261 whole entry, canonical isoform): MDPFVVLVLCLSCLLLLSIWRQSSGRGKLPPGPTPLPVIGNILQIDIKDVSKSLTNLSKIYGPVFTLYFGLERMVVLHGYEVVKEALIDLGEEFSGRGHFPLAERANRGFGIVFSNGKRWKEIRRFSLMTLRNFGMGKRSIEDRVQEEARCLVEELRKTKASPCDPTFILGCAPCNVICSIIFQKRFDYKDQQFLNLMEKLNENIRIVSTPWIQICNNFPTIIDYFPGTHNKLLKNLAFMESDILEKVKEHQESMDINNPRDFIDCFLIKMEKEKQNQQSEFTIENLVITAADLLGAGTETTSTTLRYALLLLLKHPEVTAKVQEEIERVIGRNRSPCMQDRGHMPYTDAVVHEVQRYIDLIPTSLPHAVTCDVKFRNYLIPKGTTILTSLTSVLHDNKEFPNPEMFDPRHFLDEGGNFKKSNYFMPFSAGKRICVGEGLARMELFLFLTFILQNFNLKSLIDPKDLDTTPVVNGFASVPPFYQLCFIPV

For the compound `CNc1nc(Nc2ccc(-n3cnc(C)n3)c(OC)c2)nc2c1CC[C@H]2c1ccc(F)cc1` [BMS-932481], in the data set on CSF Aβ42 and Aβ40 (2-wk MAD study), the “maximal lowering of CSF Aβ40 levels” value is 74% and the “maximal lowering of CSF Aβ42 levels” value is listed as 77%. Further, in the data set on CSF Aβ42 and Aβ40, the “stage 3 elevations in alanine amino transferase” value was “two of six subjects”.

For the compound `COc1nc(-c2cc(C)c(N[C@@H](C)c3ccc(F)cc3)nn2)ccc1-n1cnc(C)c1` [Compound 1, (S)-N-(1-(4-fluorophenyl)ethyl)-6-(6-methoxy-5-(4-methyl-1H-imidazol-1-yl)pyridin-2-yl)-4-methylpyridazin-3-amine], in data set [1], the solubility (kinetic) – broadly, solubility judged after dilution from a stock solution rather than from solid – worked out at 6.6 µM (≈ 2.76 µg/mL). In data set [2], the “FaSSIF dissolved compound concentration” value is on record as >100/ >100. Besides, the “FeSSIF dissolved compound concentration” value in [2] is reported as >100/ >100. For the same compound, the results for the fraction remaining at 0.5 h, 1 µM in [3], in [4] and in [5] were 78%, 84% and 76%, respectively. Also, the IC50 (commonly the concentration that gives 50% inhibition) on CYP450 3A4 was 8.9 µM; at CYP450 3A4 (setting [14]), 14 µM; at CYP450 1A2, 37 µM; on CYP450 2C9, 1.3 µM; on CYP450 2C19, 6.9 µM; at CYP450 2D6, 4.7 µM. 6.2 µM corresponded to half-maximal inhibition against hERG channel (IC50). Further, the fraction unbound (as a rule, the share of the substance not bound to proteins or other matrix) in data set [6] is 0.004; in [7], 0.001; in data set [8] it was 0.002. For the same compound, the Papp A→B (in general, the apparent permeability from the apical to the basolateral side of a cell layer) in the data set “MDR1-MDCK permeability” is 37.2 ×10⁻⁶ cm/s. Further, the efflux ratio (in general, the permeability from basolateral to apical divided by that in the opposite direction, in the common usage) with P-glycoprotein (MDR1) was 0.9. Also, the Ames result in data set [9] is given as “Positive”. In addition, the Ames assay results in data set [10] was “highly variable”. In data set [11], the “finding in GLP 28-d IND-enabling study in rat” value was “potentially mutagenic metabolite(s)”. In data set [12], the “finding in GLP 28-d IND-enabling study in NHPs” value is given as “evidence of corrected QT interval prolongation”.

`COc1nc(-c2cc(C)c(N[C@@H](C)c3c(F)cc(F)cc3F)nn2)ccc1-n1cnc(C)c1` [Compound 3, (S)-6-(6-methoxy-5-(4-methyl-1H-imidazol-1-yl)pyridin-2-yl)-4-methyl-N-(1-(2,4,6-trifluorophenyl)ethyl)pyridazin-3-amine] registered a kinetic solubility in [1] of less than 1.3 µM. Besides, the “FaSSIF dissolved compound concentration” value in [2] is given as 79. The “FeSSIF dissolved compound concentration” value in [2] was 82. Further, the amount remaining at 0.5 h, 1 µM in data set [3], in [4] and in data set [5] was 100% each time. Also, the half-inhibitory concentration (IC50) at CYP450 3A4 stood at 17 µM; on CYP450 3A4 (setting [14]) it was 19 µM; on CYP450 1A2, 3.6 µM; at CYP450 2C9, 1.3 µM; on CYP450 2C19, 13 µM; at CYP450 2D6, 20 µM. Further, the IC50 at hERG channel amounted to 3.1 µM. For the same compound, on CYP450 2C9, the “CYP450 2C9 IC50 relative to Aβ42 IC50” value is reported as “over 200 fold”. Besides, the fraction unbound in [6], in data set [7] and in data set [8] was 0.003 in each case. The “safety margin between Aβ42 IC50 and hERG IC20” value on hERG channel was greater than 100 fold. Besides, on hERG channel (human, HEK-293 cells expressing hERG), the IC20 (as a rule, the concentration needed for an effect of 20%) was found to be 1 µM. Also, the apical-to-basolateral permeability (Papp A→B) in “MDR1-MDCK permeability” was determined as 30.2 ×10⁻⁶ cm/s. In addition, the efflux ratio in the data set with P-glycoprotein (MDR1) came out at 1.1. In addition, in data set [9], the Ames result is given as “Negative”.

On to `COc1nc(/C=C/c2nc3n(n2)CCC[C@H]3c2ccccc2C(F)(F)F)ccc1-n1cnc(C)c1` [E2212], for which the “maximal lowering of plasma Aβ42 levels (AUC0–24 h)” value in the data set on plasma Aβ42 is 44.1%.

For the compound `Cc1cn(-c2ccc3n(c2=O)CCN([C@@H](C)[C@@H]2CC[C@H](c4cc(F)c(Cl)cc4C(F)(F)F)O2)C3=O)cn1` [PF-06648671], the “CSF Aβ42 levels lowered” value in the data set with CSF Aβ42 (100 mg) was 44%; in the data set with CSF Aβ42 (200 mg), 59%; with CSF Aβ42 (360 mg), 65%. Moreover, the safety profile result in the data set with CSF Aβ42 (up to 360 mg qd for 14 d) is on record as “good safety profile”.

Take `C[C@@H](C(=O)O)c1ccc(-c2ccccc2)c(F)c1` [R-flurbiprofen]: the “in vitro GSM activity” value with γ-secretase is recorded as “weak”. Moreover, the “efficacy in phase 3 human trials” value in [13] is “did not show efficacy”.

These data come from PMC7931646 (The Journal of Experimental Medicine, 2021).
